Screening data deposited in PubChem by several laboratories.
Shown are actives, neighbours in structure and some others; about 2.5% of the full set was active somewhere.
IMP-1 inh – IMP-1 metallo-beta-lactamase inhibitors, primary screen, biochemical, epi-absorbance readout, Pseudomonas aeruginosa enzyme. metallo-beta-lactamase IMP-1 (Pseudomonas aeruginosa). actives 0.45% (n = 290,000). inhibition, % at 5.6 µM. purified IMP-1, nitrocefin hydrolysis, epi-absorbance fluorescence;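 active = inhibition above the mean plus 3 SD of all compounds in the same screening run, cut at about 4.5% in these data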;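 note: 0% = IMP-1 with DMSO and 100% = DMSO wells lacking enzyme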
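Test system: recombinant IMP-1 enzyme, purified / Medium: HEPES buffer pH 7.1 with ZnSO4 and Brij 35 / Doses: single dose, 5.6 µM / Times: 25 °C, 15 min preincubation, 25 min reaction / Detection: Epi-absorbance via hydrolysed-nitrocefin quenching of white-plate fluorescence, 480/530 nm, EDTA stop / Evaluation: percent inhibition from optical density relative to buffer-blank wells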
VIM-2 inh – VIM-2 metallo-beta-lactamase inhibitors, primary screen, biochemical, epi-absorbance readout, Pseudomonas aeruginosa enzyme; purified VIM-2, nitrocefin hydrolysis, epi-absorbance fluorescence; AID 1527, 2009; actives 0.89% (n = 290,000); inhibition, % at 5.6 µM;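 active = inhibition above the mean of all tested compounds plus 3 SD, cutoff set per screening run, cut at about 7.5% in these data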;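 note: red hydrolysis product quenches plate fluorescence so inhibitors raise well fluorescence; 0% = enzyme with DMSO and 100% = DMSO without enzyme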
dFosB act – activators of delta FosB homodimer, primary screen, biochemical, fluorescence polarization, TAMRA-CDK5 oligo, single point. Protein FosB (Mus musculus), P13346. purified delta FosB; percent of positive-control signal above neutral wells. activation, % at 25 µM. actives 0.99% (n = 340,000). AID 493131, 2011;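 active = mean activation above about 17%, with every replicate also reaching it, limit read from the data, passing the limit was not always enough; inconclusive = only one of the two conditions met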
HTR2A ag – mouse Htr2a agonists via beta-arrestin recruitment, primary screen, cell-based, luminescence. activation, % at 7.6 µM. CHO-K1 mHTR2A beta-arrestin complementation; percent of 30 µM serotonin response. 5-hydroxytryptamine receptor 2A (Mus musculus), P35363. actives 0.66% (n = 360,000);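 active = activation above a run cutoff, the mean activation of all tested compounds plus 3 SD, cut at about 14% in these data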;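 note: 0% = plate median of compound wells and 100% = 30 µM serotonin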
Target sequence (P35363 whole entry, looked up): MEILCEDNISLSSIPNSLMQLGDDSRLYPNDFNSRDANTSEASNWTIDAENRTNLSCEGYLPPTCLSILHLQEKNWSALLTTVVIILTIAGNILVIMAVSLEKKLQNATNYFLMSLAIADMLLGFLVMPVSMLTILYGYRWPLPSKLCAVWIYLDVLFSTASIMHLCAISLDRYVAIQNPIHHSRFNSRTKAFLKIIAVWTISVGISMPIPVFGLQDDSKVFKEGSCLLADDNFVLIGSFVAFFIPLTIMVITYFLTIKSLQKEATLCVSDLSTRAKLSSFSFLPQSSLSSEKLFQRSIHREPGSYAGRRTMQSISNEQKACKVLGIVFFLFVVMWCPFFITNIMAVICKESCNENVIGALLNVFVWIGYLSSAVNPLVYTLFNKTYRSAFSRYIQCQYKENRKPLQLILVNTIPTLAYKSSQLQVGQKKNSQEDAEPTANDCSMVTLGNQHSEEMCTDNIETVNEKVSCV
MOR ag counter – OPRM1 agonists via beta-arrestin recruitment, confirmation, counter-screen for mouse HTR2A agonist project, cell-based, luminescence, single concentration | shares compounds with HTR2A ag | U2OS OPRM1 beta-arrestin PathHunter; DMSO 0%, DAMGO 9.3 µM 100% | activation, % at 9.3 µM | actives 5.3% (n = 2,300) | AID 624380, 2012;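 active = mean activation above the mean of DMSO-only wells plus 3 SD, cut at about 0.5% in these data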
HTR2A ag conf – mouse HTR2A agonists, beta-arrestin recruitment, confirmation, cell-based, luminescence, CHO-K1 PathHunter, triplicate; shares compounds with HTR2A ag; actives 19% (n = 2,300); activation, % at 7.6 µM; DMSO 0%, 30 µM serotonin 100%;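 active = mean activation across triplicates above the hit threshold derived in the original primary screen, cut at about 15% in these data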
Active calls of the source: *; ? = inconclusive; . = no result given; ! = a repeat was not active.

SMILES	IMP-1 inh	VIM-2 inh	dFosB act	HTR2A ag	MOR ag counter	HTR2A ag conf
COc1ccc(CC(=O)Nc2ccc(-c3noc(-c4ccccc4OC)n3)cc2)cc1	-4.7	-5.5	?	18.2*	3.0*	10.4
COC(=O)CSc1nc(C)cc(C)n1	-3.7	-4.1	-1.0	-2.7	.	.
O=C(Cn1nnc2ccccc2c1=O)N[C@H](C(=O)O)c1ccccc1	-1.9	-2.4	-2.6	-3.3	.	.
COc1ccc(C(=O)COC(=O)CNC(=O)c2ccccc2)cc1F	.	.	-8.5	-4.2	.	.
COc1cccc2c1cc1c(=O)n(CC(=O)N3CCC(C)CC3)nc(C)n12	-2.6	3.8	-6.7	17.0*	-0.1	57.4*
CCCCN(C(=O)CCC(=O)Nc1cc(C)on1)C(C(=O)NC1CCCC1)c1cccc(OC)c1 (stereo not drawn)	0.3	-1.1	-4.9	14.4*	-0.6	-5.0
CC(C)O/C(=N/S(=O)(=O)c1ccc(Cl)cc1)c1ccccc1	.	.	-4.3	-0.8	.	.
COc1ccc([C@H]2CC(=O)C=C(c3cccc(CO)c3)C2)cc1	.	.	-1.0	14.8*	-0.6	-4.2
COC(=O)c1ccc(CNC(=O)C23CC4CC(CC(C4)C2)C3)cc1	-2.8	-4.4	6.3	7.9	.	.
CN(c1nc2nonc2nc1NC1CC1)C1CCOC1 (stereo not drawn)	-2.9	-3.7	-6.7	6.7	.	.
O=C1NC[C@H](Cc2ccccc2)N(C[C@H]2CCCN2C[C@H](Cc2ccc(O)cc2)N2C[C@H](Cc3ccc(O)cc3)N(CC3CCCCCC3)C(=O)C2=O)C1=O	.	.	-2.2	26.2*	-0.6	73.4*
C/C(=C\c1ccccc1)CN1CCN(c2ccccc2)CC1	-1.3	-2.9	-1.5	18.8*	0.1	41.4*
CCCS(=O)(=O)Nc1cccc(-c2ccc3nnc(C)n3n2)c1	-2.9	0.5	-9.4	-0.9	.	.
Cc1ccc(Nc2c(-c3ccccn3)nc3ccc(C)cn23)cc1	-5.1	-4.0	?	-9.2	.	.
CC(CNC(=O)CCCn1ncn2c(cc3occc32)c1=O)c1ccccc1 (stereo not drawn)	0.9	0.8	-5.3	16.3*	-0.6	-6.5
Cc1cccc(NS(=O)(=O)c2ccc3c(c2)CCC(=O)N3)c1	1.4	-1.8	-2.5	16.0*!	-0.4	4.8
OC(COCc1ccc(Cl)cc1)CN1CCN(c2ccccn2)CC1 (stereo not drawn)	-0.1	-2.6	2.0	18.1*	-0.7	98.9*
Cn1cccc1/C=N/n1cnnc1	-1.9	-1.1	3.5	5.8	.	.
COc1cccc(C(=O)NNC(=O)CCN2CCN(c3ccccc3)CC2)c1	.	.	6.0	23.0*	-0.8	48.2*
COc1ccccc1C(CNC(=O)C(C)Oc1ccc(Br)cc1)N1CCCC1 (stereo not drawn)	.	.	-3.4	-2.1	.	.
CCOc1ccccc1-c1ccc2nccn2c1	.	.	.	-5.4	.	.
COc1ccccc1-n1ccnc(SCC(=O)NCCc2ccccc2)c1=O	.	.	-3.9	0.3	.	.
O=c1cc(C(F)(F)F)[nH]c2ccc(C(F)(F)F)cc12	-3.2	-0.1	-12.8	26.2*	0.0	4.7
Nc1nc(CN2CCN(c3ccccc3F)CC2)nc(Nc2ccc3c(c2)OCCO3)n1	-2.3	-2.9	-5.6	22.5*	-0.8	35.8*
CCN1CCN(C(=O)CCNC(=O)Cn2ccc3ccccc3c2=O)CC1	-1.5	-7.5	2.8	5.8	.	.
Cc1ccc(C(=O)C(C)OC(=O)Cn2cnc3c2c(=O)n(C)c(=O)n3C)cc1 (stereo not drawn)	.	.	-3.2	-1.8	.	.
CN(C)C(=O)c1snnc1-c1ccccc1	-3.9	-2.5	-5.0	17.5*	-0.5	-2.3
